Compound activity as filed in PubChem BioAssay.
Rows were chosen to be rich in hits. Some 2.8% of all compounds tested hit in one or more screens of this group.
ASAP1 inh = inhibitors of human ASAP1 ArfGAP activity, primary screen, biochemical, fluorescence polarization. ASAP1-stimulated ARF1 GTP hydrolysis, GDP FP detection. 360,000 tested, 0.19% active. inhibition, % at 16.5 µM. Arf-GAP with SH3 domain, ANK repeat and PH domain-containing protein 1 (Homo sapiens), …; in the data active = inhibition above about 25%;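 also: 0% = vehicle with enzyme and substrate and 100% = no enzyme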
PAFAH1B2 FP inh = PAFAH1B2 enzyme inhibitors, primary screen, biochemical, fluorescence polarization, human | Platelet-activating factor acetylhydrolase IB subunit alpha2 (Homo sapiens), P68402 | recombinant PAFAH1B2, FP-rhodamine activity probe | inhibition, % at 3.39 µM | 340,000 tested, 1.2% active | AID 492953, 2010;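 active = inhibition above the mean of all tested compounds plus 3 SD, cut at about 24% in these data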;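 also: 0% = enzyme with DMSO and 100% = wells lacking PAFAH1B2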
PAFAH2 inh = PAFAH2 enzyme inhibitors, primary screen, biochemical, fluorescence polarization, human | inhibition, % at 3.39 µM | recombinant PAFAH2, FP-rhodamine activity probe | Platelet-activating factor acetylhydrolase 2, cytoplasmic (Homo sapiens), Q99487 | 340,000 tested, 0.99% active;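 active = inhibition above the mean over all tested compounds plus 3 SD, cut at about 30% in these data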;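 also: inhibitors block probe labeling of enzyme so polarization drops; 0% = enzyme with DMSO and 100% = wells lacking PAFAH2 protein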
PAFAH1B3 inh = PAFAH1B3 enzyme inhibitors, primary screen, biochemical, fluorescence polarization, human | Platelet-activating factor acetylhydrolase IB subunit alpha1 (Homo sapiens), Q15102 | recombinant PAFAH1B3, FP-rhodamine probe | inhibition, % at 3.39 µM | 340,000 tested, 0.28% active | AID 492972, 2010;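 active = inhibition above the screen-wide average of all tested compounds plus 3 SD, cut at about 25% in these data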;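 also: 0% = enzyme with DMSO only and 100% = wells lacking PAFAH1B3 protein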
ARFGAP1 inh = inhibitors of rat ARFGAP1 GAP activity, primary screen, biochemical, fluorescence polarization, GDP tracer. AID 651572, 2012. Arfgap1-stimulated ARF1 GTP hydrolysis, GDP FP detection. 360,000 tested, 0.26% active. ADP-ribosylation factor GTPase-activating protein 1 (Rattus norvegicus), Q62848. inhibition, % at 16.5 µM;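 active = inhibition above a per-plate limit, mean inhibition of low control wells plus 3 SD, cut at about 25% in these data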;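 also: 0% = DMSO wells with enzyme and 100% = wells lacking Arfgap1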
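Material: truncated rat Arfgap1 GAP domain; Incubation: compound-enzyme preincubation 20 min, reaction 120 min, detection 60 min, 25 °C; Read-out: percent inhibition of Arfgap1-stimulated GTP hydrolysis; Technique: FP, GDP Alexa 633 tracer displaced from anti-GDP antibody, 620/688 nm; Controls: No-Arfgap1 wells (100%) versus DMSO full-reaction wells (0%); Replication: single well per compound.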
pPAFAH FP inh = pPAFAH enzyme inhibitors, primary screen, biochemical, fluorescence polarization, human; Platelet-activating factor acetylhydrolase (Homo sapiens), Q13093; recombinant pPAFAH, FP-rhodamine probe fluorescence polarization; inhibition, % at 3.39 µM; 330,000 tested, 1.5% active; AID 463082, 2010;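 active = inhibition above the mean inhibition across the screen plus 3 SD, cut at about 25% in these data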;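 also: inhibitors block binding of the rhodamine activity-based probe so polarization drops; 0% = enzyme with DMSO and 100% = wells lacking pPAFAH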
Target sequence (Q13093 whole entry, looked up): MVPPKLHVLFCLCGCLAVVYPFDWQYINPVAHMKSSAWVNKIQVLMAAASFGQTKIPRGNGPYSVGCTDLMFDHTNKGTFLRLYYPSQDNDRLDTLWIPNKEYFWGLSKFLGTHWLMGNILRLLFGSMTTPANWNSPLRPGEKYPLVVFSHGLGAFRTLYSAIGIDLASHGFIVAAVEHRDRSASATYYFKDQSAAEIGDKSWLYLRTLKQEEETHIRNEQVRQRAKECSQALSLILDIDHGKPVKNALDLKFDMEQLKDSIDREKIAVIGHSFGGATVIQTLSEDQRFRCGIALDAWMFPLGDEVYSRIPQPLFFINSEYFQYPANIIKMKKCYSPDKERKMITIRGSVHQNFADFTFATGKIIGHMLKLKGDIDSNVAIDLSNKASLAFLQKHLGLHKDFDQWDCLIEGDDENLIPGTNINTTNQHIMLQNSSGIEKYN
PAFAH2 confirm = PAFAH2 enzyme inhibitors, confirmation, biochemical, fluorescence polarization, human. shares compounds with PAFAH2 inh. recombinant PAFAH2, FP-rhodamine activity probe. inhibition, % at 3.39 µM. 2,300 tested, 65% active;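 active = mean inhibition over three repeats above a set limit taken from the earlier primary screen, cut at about 30% in these data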;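 also: inhibitor blocks binding of rhodamine activity probe so polarization falls; 0% = enzyme with DMSO and 100% = wells lacking PAFAH2 protein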
Active calls of the source: *.

Screening Cc1cccc(CCNS(=O)(=O)c2cc3c(cc2C)NC(=O)CO3)c1 returned ASAP1 inh -5.2, PAFAH1B2 FP inh 3.4, PAFAH2 inh 0.8, PAFAH1B3 inh 5.2, ARFGAP1 inh 0.8 and pPAFAH FP inh 2.3.
Screening CC1CCCC(NC(=O)COC(=O)c2ccc3c(c2)OCCO3)C1C (centres undefined) returned ASAP1 inh -11.7, PAFAH1B2 FP inh 3.3, PAFAH2 inh 83.6*, PAFAH1B3 inh 7.6, ARFGAP1 inh 16.5, pPAFAH FP inh 13.6 and PAFAH2 confirm 76.5*.
CCOC(=O)[C@]12CCC=C1N(Cc1ccccc1)C(=O)[C@H](CC(=O)NCC1CCCCC1)C2 was read as ASAP1 inh -0.7 and ARFGAP1 inh 17.7.
Screening COc1cc(NC(=O)CSc2nc3[nH]c(=O)cc(O)c3s2)cc(OC)c1OC returned ASAP1 inh 1.5, PAFAH1B2 FP inh 0.5, PAFAH2 inh 5.6, PAFAH1B3 inh -1.8, ARFGAP1 inh -5.0 and pPAFAH FP inh 13.5.
For N#Cc1c(Nc2ccccc2)sc(C(=O)c2ccccc2)c1N the results were ASAP1 inh -2.2, PAFAH1B2 FP inh -2.2, PAFAH2 inh 4.6, PAFAH1B3 inh 9.7, ARFGAP1 inh 3.6 and pPAFAH FP inh 21.3.
`CC(Sc1nnc(-c2cccnc2)o1)C(=O)NC1CCCC1` (centres undefined) gave ASAP1 inh -0.8, PAFAH1B2 FP inh -1.2, PAFAH2 inh 7.8, PAFAH1B3 inh -0.2, ARFGAP1 inh 8.1 and pPAFAH FP inh -1.0.
For COc1cc(OC)c(C(=O)OCC(=O)NCC2CCCCC2)cc1OC the results were ASAP1 inh -7.0, PAFAH1B2 FP inh 0.8, PAFAH2 inh 51.2*, PAFAH1B3 inh -5.1, ARFGAP1 inh 0.2 and PAFAH2 confirm 42.9*.
CCNc1nc(C)nc2c1cnn2C was read as ASAP1 inh 0.7, PAFAH1B2 FP inh 3.6, PAFAH2 inh -3.0, PAFAH1B3 inh 6.9 and ARFGAP1 inh 6.6.
`CCCn1c(C)cc(/C=C(\C#N)C(=O)OCC(=O)Nc2cccc(S(N)(=O)=O)c2)c1C` gave ASAP1 inh 19.2, PAFAH1B2 FP inh -1.8, PAFAH2 inh 33.7*, PAFAH1B3 inh -3.4, ARFGAP1 inh -4.0, pPAFAH FP inh 8.1 and PAFAH2 confirm 26.4.
Screening CC(=O)Cc1nsc(NC(=O)c2ccc(COc3ccccc3Cl)o2)n1 returned ASAP1 inh 2.6, PAFAH1B2 FP inh 5.8, PAFAH2 inh -0.3, PAFAH1B3 inh 1.4, ARFGAP1 inh -3.9 and pPAFAH FP inh -4.5.
`Cc1sc2nc(SCC(=O)Nc3ccc(S(N)(=O)=O)cc3)[nH]c(=O)c2c1C` gave ASAP1 inh -0.5, PAFAH1B2 FP inh 3.1, PAFAH2 inh 14.8, PAFAH1B3 inh 6.9, ARFGAP1 inh 13.3 and pPAFAH FP inh 11.7.
C/C(=N/OC(=O)C1CC1)c1cc(-c2ccc(Cl)cc2)no1 was read as ASAP1 inh 0.6, PAFAH1B2 FP inh 7.1, PAFAH2 inh 72.9*, PAFAH1B3 inh 12.3, ARFGAP1 inh 7.3, pPAFAH FP inh 2.0 and PAFAH2 confirm 61.5*.
`O=C(COC(=O)c1cccnc1Cl)NC1CCCCC1` gave ASAP1 inh -12.0, PAFAH1B2 FP inh 6.2, PAFAH2 inh 71.6*, PAFAH1B3 inh 6.2, ARFGAP1 inh 1.2, pPAFAH FP inh 2.5 and PAFAH2 confirm 48.8*.
CCn1c(CSc2ncn[nH]2)nc2cc(C(=O)O)ccc21 was read as ASAP1 inh -5.7, PAFAH1B2 FP inh 5.4, PAFAH2 inh 12.0, PAFAH1B3 inh -0.9, ARFGAP1 inh 5.1 and pPAFAH FP inh 7.7.
